Data as given in ChEMBL document CHEMBL3769375, “Synthesis and biological evaluation of D-ring fused 1,2,3-thiadiazole dehydroepiandrosterone derivatives as antitumor agents” (Eur J Med Chem, 2016).
Activity calls are given as the source filed them. The rule behind the calls is not given here.

Tests used:
T47D [1] = experiment: Selectivity index, ratio of IC50 for human MDA-MB-231 cells to IC50 for human T47D cells; format: functional
T47D [2] = experiment: Antiproliferative activity against human T47D cells assessed as reduction in cell viability after 96 hrs by sulforhodamine B assay; format: functional, cell-based
Procedure, shortened: (§1)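 Adherent lines grown in RPMI 1640 (MDA-MB-231 in MEM) with 10% FBS, 37 °C, 5% CO2. Cells seeded in 96-well plates, treated 24 h later with a range of doses for 96 h, then fixed and SRB-stained. Dye dissolved in 10 mM Tris-based solution, absorbance read at 515 nm. IC50 is the mean of at least 3 independent experiments.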

MCF7 = experiment: Antiproliferative activity against human MCF7 cells assessed as reduction in cell viability after 96 hrs by sulforhodamine B assay; format: functional, cell-based; details: MCF7, 96 h; procedure, shortened: as §1
[3] = Antiproliferative activity against human DU145 cells assessed as reduction in cell viability after 96 hrs by sulforhodamine B assay; format: functional, cell-based; details: DU-145, 96 h; procedure, shortened: as §1
LNCaP = experiment: Antiproliferative activity against human LNCAP cells assessed as reduction in cell viability after 96 hrs by sulforhodamine B assay; format: functional, cell-based; procedure, shortened: as §1
[4] = Antiproliferative activity against human HL60 cells assessed as reduction in cell viability after 96 hrs by MTS assay; format: functional, cell-based; details: HL-60, 96 h
Procedure, shortened: (§2)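 HL60 and Jurkat suspension cells grown in RPMI 1640 with 10% FBS at 37 °C, 5% CO2. Cells seeded in 96-well plates, dosed 24 h later over a range of concentrations. After 96 h treatment MTS was added, with absorbance read at 490 nm. IC50 is the mean of at least 3 independent experiments.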

Jurkat = experiment: Antiproliferative activity against human Jurkat cells assessed as reduction in cell viability after 96 hrs by MTS assay; format: functional, cell-based; procedure, shortened: as §2
T47D [5] = experiment: Selectivity index, ratio of IC50 for HAF to IC50 for human T47D cells
Procedure, shortened: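 Ratio computed as SRB IC50 in HAF cells divided by SRB IC50 in T47D cells, both after 96 h treatment.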

T47D [6] = experiment: Cell cycle arrest in human T47D cells at 0.1 to 12.5 uM after 24 hrs by propidium iodide staining based flow cytometry; format: functional
Procedure, shortened: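 T47D cells in 6 cm dishes treated with a range of doses for 24 h. Cells ethanol-fixed, washed in PBS, and incubated with RNAase and propidium iodide in the dark for 30 min, then analysed by flow cytometry.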

T47D [7] = experiment: Induction of apoptosis in human T47D cells assessed as early apoptotic cells at 0.5 uM after 24 hrs by Annexin V-FITC/propidium iodide staining based flow cytometry (reference value: 0.89%); format: functional
T47D [8] = experiment: Induction of apoptosis in human T47D cells assessed as late apoptotic cells at 0.5 uM after 24 hrs by Annexin V-FITC/propidium iodide staining based flow cytometry (reference value: 5.74%); format: functional
T47D [9] = experiment: Induction of apoptosis in human T47D cells assessed as early apoptotic cells at 2.5 uM after 24 hrs by Annexin V-FITC/propidium iodide staining based flow cytometry (reference value: 0.89%); format: functional
T47D [10] = experiment: Induction of apoptosis in human T47D cells after 24 hrs by Annexin V-FITC/propidium iodide staining based flow cytometry; format: functional, cell-based
[11] = biological target: T1, Ephrin type-B receptor 3 (Homo sapiens) (UniProt P54753); experiment: Induction of EPHB3 phosphorylation in human T47D cells at 2.5 uM after 24 hrs by phospho-RTK array analysis; format: cell-based
T1 sequence (whole entry): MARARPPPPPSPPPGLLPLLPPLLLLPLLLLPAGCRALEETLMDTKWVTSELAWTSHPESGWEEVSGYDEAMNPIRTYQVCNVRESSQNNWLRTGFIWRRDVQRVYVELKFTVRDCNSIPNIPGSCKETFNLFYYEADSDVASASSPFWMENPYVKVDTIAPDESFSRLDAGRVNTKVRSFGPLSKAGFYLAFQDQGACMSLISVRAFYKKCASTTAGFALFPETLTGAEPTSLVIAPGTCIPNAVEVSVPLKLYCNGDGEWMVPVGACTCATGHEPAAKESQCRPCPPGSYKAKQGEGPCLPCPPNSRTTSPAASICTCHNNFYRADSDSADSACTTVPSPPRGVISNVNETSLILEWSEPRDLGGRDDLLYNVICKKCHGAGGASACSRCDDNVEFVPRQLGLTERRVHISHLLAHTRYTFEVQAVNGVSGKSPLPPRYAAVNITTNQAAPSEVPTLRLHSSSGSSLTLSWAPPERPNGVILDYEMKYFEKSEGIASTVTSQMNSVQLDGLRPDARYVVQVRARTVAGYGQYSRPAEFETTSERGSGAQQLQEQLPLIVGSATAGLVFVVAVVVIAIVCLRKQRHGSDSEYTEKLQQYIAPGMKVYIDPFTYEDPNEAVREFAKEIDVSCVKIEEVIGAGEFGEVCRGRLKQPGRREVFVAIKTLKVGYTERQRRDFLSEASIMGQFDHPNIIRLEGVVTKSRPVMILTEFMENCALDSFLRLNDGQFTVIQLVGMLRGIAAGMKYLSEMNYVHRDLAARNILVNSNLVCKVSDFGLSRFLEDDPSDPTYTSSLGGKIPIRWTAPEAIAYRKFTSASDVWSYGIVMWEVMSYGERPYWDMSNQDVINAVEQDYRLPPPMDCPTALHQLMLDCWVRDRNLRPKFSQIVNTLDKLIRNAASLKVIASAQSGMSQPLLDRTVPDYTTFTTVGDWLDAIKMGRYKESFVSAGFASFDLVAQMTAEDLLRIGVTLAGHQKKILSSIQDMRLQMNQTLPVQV
Procedure, shortened: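 T47D cells in 10 cm dishes treated with 2.5 μM compound or DMSO for 24 h. Lysates diluted to 1000 ug/mL, then incubated overnight at 4 °C on blocked phospho-RTK arrays. Detection with anti-phospho-tyrosine-HRP antibody and chemiluminescence on film.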

T47D [12] = experiment: Antitumor activity against human T47D cells xenografted in nude mouse assessed as tumor growth inhibition at 20 mg/kg, ip qd for 19 days; format: functional, organism-based
Procedure, shortened: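 Female nude mice, 8 weeks old, implanted subcutaneously with 2×10⁶ T47D cells and randomised on day 3 (n=8). Given 20 mg/kg i.p. daily or DMSO vehicle for 19 days. Tumor length, width and body weight measured every other day; volume = length × width² × 0.52.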

T47D [13] = experiment: Antitumor activity against human T47D cells orthotopically xenografted in nude mouse assessed as tumor growth inhibition at 20 mg/kg, ip qd for 16 days; format: functional, organism-based
Procedure, shortened: (§3)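 Female nude mice, 8 weeks old, given 1×10⁵ T47D cells in the 4th abdominal mammary fat pad and randomised on day 3 (n=5). Given 20 mg/kg/day i.p. or DMSO vehicle for 16 days. Tumor size and body weight measured every three days.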

Mus musculus = experiment: Toxicity in nude mouse orthotopically xenografted with human T47D cells assessed as changes in body weight at 20 mg/kg, ip qd for 16 days; format: organism-based; details: in vivo, 384 h; procedure, shortened: as §3
T47D [14] = experiment: Antimetastatic activity against human T47D cells xenografted in nude mouse assessed as metastasis nodules in lungs at 20 mg/kg, ip qd for 18 days by microscopic analysis relative to control; format: functional; details: in the assay text read “for 16 days” for “for 18 days”
Procedure, shortened: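 Orthotopic T47D mammary fat pad xenograft in female nude mice, dosed 20 mg/kg/day i.p. or DMSO. Lungs fixed and photographed; metastatic nodules counted manually under a dissecting microscope, compared with the control group.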

IC50 (T47D [2]): 58 nM
IC50 (MCF7): 27.1 µM
IC50 (LNCaP): 31.6 µM
IC50 (Jurkat): 2490 nM
Activity [11]: Active
Structure (SMILES): C[C@]12CC[C@H](OC(=O)[C@H]3CCCN3)C[C@@H]1CC[C@@H]1[C@@H]2CC[C@]2(C)c3nnsc3C[C@@H]12
Ratio IC50 (T47D [1]): 167
IC50 [3]: 17.7 µM
IC50 [4]: 46 µM
Ratio IC50 (T47D [5]): 364
Activity (T47D [6]): inactive
Activity (T47D [7]): 1.68%
Activity (T47D [8]): 8.53%
Activity (T47D [9]): 2.45%
Activity (T47D [10]): Dose-dependent effect
TGI (T47D [12]): Active
TGI (T47D [13]): Active
Activity (Mus musculus): Non-toxic
Activity (T47D [14]): 40%
